This is an account of results in ChEMBL document CHEMBL3817827, “5-Substituted 3-chlorokenpaullone derivatives are potent inhibitors of Trypanosoma brucei bloodstream forms” (Bioorg Med Chem, 2016).

pEC50, pIC50: −log10 of the molar value. Active and inactive are the calls of the source. The rule behind the calls is not given here. Where only a bound is given, the exact number is not on record here.

By pIC50 is commonly meant the IC50 on a negative log10 scale, so that one unit is a factor of ten. A word on the pEC50: it is the EC50 on a negative log10 scale, so that one unit is a factor of ten. One may read the solubility (thermodynamic) as solubility found after equilibrating the solid with the medium.

For one data set, the system named is Trypanosoma brucei. As to the kind of experiment: Inhibition of Trypanosoma brucei recombinant His-tagged TryS expressed in Escherichia coli BL21 (DE3) assessed as residual enzyme activity by measuring inorganic phosphate release at 30 uM after 15 mins by malachite green dye based end-point assay. The gist of the method:
(§1)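 His-tagged TryS expressed in E. coli BL21(DE3), Ni-NTA then gel filtration/ion exchange purified. Reaction buffer: 100 mM HEPES pH 7.4, 5 mM DTT, 10 mM MgSO4, 0.5 mM EDTA, 9 mM NaCl, 10% DMSO; 150 µM ATP, 2 mM spermidine; glutathione 0.05 (Tb), 0.57 (Tc), 0.25 mM (Li). Stopped at 15 min, malachite green phosphate read at 650 nm, blank-corrected versus DMSO; screen at 30 µM, IC50 if >50% inhibition.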

Data set [1] can be described thus: Inhibition of Trypanosoma cruzi recombinant His-tagged TryS expressed in Escherichia coli BL21 (DE3) assessed as inorganic phosphate release after 15 mins by malachite green dye based end-point assay. The method in brief:
as §1

A short description of data set [2]: Selectivity index, ratio of EC50 for mouse J774 cells to EC50 for bloodstream forms of Trypanosoma brucei brucei 427 stably transfected with pHD449 plasmid. The format is toxicity, cell-based. To be noted: read-out: Ratio EC50.
The nature of data set [3]: Inhibition of Leishmania infantum recombinant His-tagged TryS expressed in Escherichia coli BL21 (DE3) assessed as inorganic phosphate release after 15 mins by malachite green dye based end-point assay. The gist of the method:
as §1

The test system of data set [4] is Trypanosoma brucei brucei. As to the kind of experiment: Antitrypanosomal activity against bloodstream forms of Trypanosoma brucei brucei 427 stably transfected with pHD449 plasmid assessed as reduction in parasite viability after 24 hrs by propidium iodide staining based flow cytometry. To be noted: Trypanosoma brucei, 427, 24 h. The format is functional, organism-based.

A further data set has as its system Trypanosoma cruzi. As to the kind of experiment: Inhibition of Trypanosoma cruzi recombinant His-tagged TryS expressed in Escherichia coli BL21 (DE3) assessed as residual enzyme activity by measuring inorganic phosphate release at 30 uM after 15 mins by malachite green dye based end-point assay. The method in brief:
as §1

The test system of another data set is Leishmania infantum. As to the kind of experiment: Inhibition of Leishmania infantum recombinant His-tagged TryS expressed in Escherichia coli BL21 (DE3) assessed as residual enzyme activity by measuring inorganic phosphate release at 30 uM after 15 mins by malachite green dye based end-point assay. The gist of the method: as §1
Data set [5] has as its system Trypanosoma brucei brucei. Put plainly: Antitrypanosomal activity against bloodstream forms of Trypanosoma brucei brucei 427 stably transfected with pHD449 plasmid assessed as parasite viability at 5 uM after 24 hrs by propidium iodide staining based flow cytometry. It is filed as functional. Background: A flow cytometer gives signals particle by particle.
The nature of data set [6]: Aqueous solubility of compound in phosphate buffer at 0.25 mg at pH 7.4 after 48 hrs by HPLC based shake flask method. The format is physicochemical.
Data set [7] addresses Dual specificity protein kinase CLK1 (Mus musculus) (UniProt P22518). As to the kind of experiment: Inhibition of GST-tagged mouse recombinant CLK1 expressed in Escherichia coli at 10 uM after 30 mins by scintillation counting method. The gist of the method: (§2)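 Radiometric kinase assay with 15 µM ATP, 30 min at 30 °C in buffer A (10 mM MgCl2, 1 mM EGTA, 1 mM DTT, 25 mM Tris-HCl pH 7.5, 50 µg/mL heparin); BSA 0.15 mg/mL added except for CDK2. Substrates: histone H1 (CDK1, CDK2, CDK5), CDK7/9-Tide (CDK9), RS peptide (DYRK1A, CLK1), GS-1 (GSK-3). Stopped onto P81 paper, acid-washed, scintillation counted; activity as % of DMSO control.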

Data set [8] concerns the target CDK2/Cyclin A2 (Homo sapiens) (UniProt P24941+P20248). As to the kind of experiment: Inhibition of human recombinant CDK2/cyclin A at 10 uM using histone H1 as substrate after 30 mins by scintillation counting method. The format is protein-complex assay. The method in brief:
as §2

Another data set deals with Asteroidea. As to the kind of experiment: Inhibition of M phase starfish oocytes CDK1/cyclin B at 10 uM using histone H1 as substrate after 30 mins by scintillation counting method. The method in brief:
as §2

In data set [9] the target is CDK9/cyclin T1 (Homo sapiens) (UniProt O60563+P50750). As to the kind of experiment: Inhibition of human recombinant CDK9/cyclinT expressed in insect cells at 10 uM using CDK7/9-Tide as substrate after 30 mins by scintillation counting method. The method in brief: as §2
For the next data set, the species on record is Sus scrofa. Put plainly: Inhibition of porcine brain CK1delta/epsilon at 10 uM using CKS peptide as substrate after 30 mins by scintillation counting method. The method in brief:
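Native porcine brain CK1δ/ε purified on axin 2-sepharose, assayed with 0.67 µg CKS peptide and 15 µM ATP, 30 min at 30 °C; phosphate incorporation captured on P81 paper, counted by scintillation, expressed as % of activity without inhibitor.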

For data set [10], the target named is Cyclin-dependent kinase 5/CDK5 activator 1 (Homo sapiens) (UniProt Q00535+Q15078). As to the kind of experiment: Inhibition of human recombinant CDK5/p25 expressed in Escherichia coli at 10 uM using histone H1 as substrate after 30 mins by scintillation counting method. The method in brief:
as §2

Data set [11] concerns the target Dual specificity tyrosine-phosphorylation-regulated kinase 1A (Homo sapiens) (UniProt Q13627). As to the kind of experiment: Inhibition of GST-tagged human recombinant DYRK1A expressed in Escherichia coli at 10 uM after 30 mins by scintillation counting method. The method in brief:
as §2

For data set [12], the target named is Glycogen synthase kinase-3 (Sus scrofa) (UniProt B2LUN4+I6LNT8). As to the kind of experiment: Inhibition of porcine brain GSK-3alpha/beta at 10 uM using GS-1 as substrate after 30 mins by scintillation counting method. The gist of the method: as §2

Sequence of Cyclin-dependent kinase 5/CDK5 activator 1 (Homo sapiens) (Q00535 whole entry): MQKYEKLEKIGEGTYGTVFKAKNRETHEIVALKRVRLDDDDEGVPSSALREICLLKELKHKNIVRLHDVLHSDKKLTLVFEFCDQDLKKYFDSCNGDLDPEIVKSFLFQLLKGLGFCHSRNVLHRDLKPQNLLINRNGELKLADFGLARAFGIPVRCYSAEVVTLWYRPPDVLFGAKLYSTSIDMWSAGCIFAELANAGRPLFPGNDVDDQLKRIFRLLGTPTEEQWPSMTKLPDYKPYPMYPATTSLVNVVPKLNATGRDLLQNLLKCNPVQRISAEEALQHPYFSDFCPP
Sequence of Cyclin-dependent kinase 5/CDK5 activator 1 (Homo sapiens) (Q15078 99-307 partner limits assumed): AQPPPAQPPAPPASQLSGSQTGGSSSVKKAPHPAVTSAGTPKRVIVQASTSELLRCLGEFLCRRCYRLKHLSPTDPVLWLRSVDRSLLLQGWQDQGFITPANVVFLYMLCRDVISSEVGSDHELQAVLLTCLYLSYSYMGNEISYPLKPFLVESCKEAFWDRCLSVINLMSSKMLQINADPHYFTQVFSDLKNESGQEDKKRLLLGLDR
Sequence of Dual specificity protein kinase CLK1 (Mus musculus) (P22518 whole entry, looked up): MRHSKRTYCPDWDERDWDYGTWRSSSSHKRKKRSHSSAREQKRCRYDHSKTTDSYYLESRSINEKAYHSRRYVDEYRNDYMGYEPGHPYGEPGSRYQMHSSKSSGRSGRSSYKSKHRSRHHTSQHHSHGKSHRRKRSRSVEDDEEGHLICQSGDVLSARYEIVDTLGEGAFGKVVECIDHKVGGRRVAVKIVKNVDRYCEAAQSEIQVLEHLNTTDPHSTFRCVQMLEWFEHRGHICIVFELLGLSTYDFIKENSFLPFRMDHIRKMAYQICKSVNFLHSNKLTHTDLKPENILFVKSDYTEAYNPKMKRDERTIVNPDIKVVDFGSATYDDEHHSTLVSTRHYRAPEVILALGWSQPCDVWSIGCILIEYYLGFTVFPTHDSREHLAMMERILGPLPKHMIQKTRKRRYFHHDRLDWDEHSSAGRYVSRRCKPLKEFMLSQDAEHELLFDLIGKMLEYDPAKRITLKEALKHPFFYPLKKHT

`O=C(CN1C(=O)Cc2c([nH]c3ccc(Br)cc23)-c2ccc(Cl)cc21)NCc1cccc(Cl)c1`: the Activity in the data set with Trypanosoma brucei was found to be 55.9%. The pIC50 in data set [1] was 4.96; in data set [3], 4.77. Further, the selectivity ratio in data set [2] was determined as 91. The pEC50 in data set [4] was 5.96.
As to `CNCCNC(=O)CN1C(=O)Cc2c([nH]c3ccc(C(F)(F)F)cc23)-c2ccccc21`, the Activity stood at 70% in the data set on Trypanosoma brucei and 44.5% with Trypanosoma cruzi. The selectivity ratio in [2] was 1. Moreover, the pIC50 in data set [3] is 6.46. Besides, the pEC50 in data set [4] was 5.08.
As to `O=C(CN1C(=O)Cc2c([nH]c3ccc(Br)cc23)-c2ccc(Cl)cc21)NCc1ccc(Cl)cc1`, the Activity in the data set with Trypanosoma brucei stood at 50.1%; in the data set with Leishmania infantum, 109%. The pIC50 in data set [1] was 4.96. In data set [2], the selectivity ratio is over 62. The pEC50 in data set [4] was 6.10.
With `O=C(CN1C(=O)Cc2c([nH]c3ccc(Br)cc23)-c2ccc(Cl)cc21)NCc1ccncc1`, the Activity in [5] was 49.1%; in the data set with Trypanosoma brucei it was 65.2%; with Trypanosoma cruzi, 58.1%. Further, in data set [3], the pIC50 is 5.92.
On to `O=C(CN1C(=O)Cc2c([nH]c3ccc(Br)cc23)-c2ccc(Cl)cc21)NCc1ccc(Cl)c(Cl)c1`, for which, in the data set on Trypanosoma brucei, the Activity came to 42%. The values for the pIC50 in data set [1] and in [3] were 5.05 and 4.72, respectively. Further, in [2], the selectivity ratio is 12. Also, the pEC50 in [4] is 6.08.
For `COc1ccc(CNC(=O)CN2C(=O)Cc3c([nH]c4ccc(Br)cc34)-c3ccc(Cl)cc32)cc1` the same measures were 53.5%, 4.96, 4.62, 22 and 6.00.
On to `O=C(CN1C(=O)Cc2c([nH]c3ccc(Br)cc23)-c2ccc(Cl)cc21)NCc1ccc(C(F)(F)F)cc1`, for which the Activity with Trypanosoma brucei was 63.5%; in the data set with Leishmania infantum, 55.4%. The pIC50 in data set [1] is 5.05. The selectivity ratio in data set [2] is over 18. Also, the pEC50 in data set [4] was 5.74.
For the compound `O=C(CN1C(=O)Cc2c([nH]c3ccc(Br)cc23)-c2ccc(Cl)cc21)NCc1cccnc1`, the Activity in data set [5] came to 59.4%; in the data set with Trypanosoma brucei, 64.8%. Also, the pIC50 was 5.05 in data set [1] and 4.96 in data set [3].
The compound `Cc1ccc(CNC(=O)CN2C(=O)Cc3c([nH]c4ccc(Br)cc34)-c3ccc(Cl)cc32)cc1` showed a solubility (thermodynamic) at 48 h in data set [6] of under 0.48 µM. Besides, the Activity in the data set on Trypanosoma brucei was determined as 53.7%; in the data set with Leishmania infantum it was 48.6%. Further, the pIC50 in data set [1] was 5.05. The selectivity ratio in data set [2] is over 167. Besides, in data set [4], the pEC50 is 6.52.
Compound `O=C(CN1C(=O)Cc2c([nH]c3ccc(Br)cc23)-c2ccc(Cl)cc21)NCc1ccc(O)cc1` showed a solubility (thermodynamic) at 48 h in data set [6] of under 4.8 µM. In addition, the Activity with Trypanosoma brucei was determined as 58%. Besides, the pIC50 is 5.05 in [1] and 5.00 in [3]. In addition, in data set [2], the selectivity ratio stood at 238. Moreover, the pEC50 in data set [4] is 6.08.
Compound `O=C(CN1C(=O)Cc2c([nH]c3ccc(Br)cc23)-c2ccc(Cl)cc21)NCc1ccccc1` had a thermodynamic solubility at 48 h in data set [6] of under 0.49 µM. The values for the Activity in the data set on Trypanosoma brucei, with Trypanosoma cruzi and in the data set on Leishmania infantum were 45.2%, 72.8% and 50%, respectively. The inhibition entry (in data set [7]; in data set [8]; with Asteroidea; in data set [9]; in the data set filed under Sus scrofa; in [10]) was “inactive” throughout. Also, the inhibition result in [11] and in data set [12] was “inactive” in each case. Also, the selectivity ratio in [2] came out at 1410. Moreover, in [4], the pEC50 is 7.40.
With `O=C(CN1C(=O)Cc2c([nH]c3ccc(Br)cc23)-c2ccc(Cl)cc21)NCc1ccccn1`, the Activity worked out at 33.8% in data set [5], 75.8% in the data set with Trypanosoma brucei, 54.8% in the data set with Trypanosoma cruzi and 95.5% with Leishmania infantum.
Take `O=C(CN1C(=O)Cc2c([nH]c3ccc(Br)cc23)-c2ccc(Cl)cc21)NCc1ccccc1Cl`: the Activity in [5] was found to be 53.2%; in the data set with Trypanosoma brucei, 55.3%. The pIC50 in data set [1] is 4.96; in data set [3], 4.64.
